# Source: PubChem (several laboratories)
# The list is not random: actives were taken first. Their share in the collection is about 2.9%.
# HSP90 refold inh – blocks HSP90-mediated luciferase refolding in reticulocyte lysate; Rabbit reticulocyte lysate, luciferase refolding luminescence, 3 h; inhibition, % at 5.6 µM; actives 0.91% (n = 290,000);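 active means inhibition above the screen-wide mean plus 3 SD, computed separately per campaign, cut at about 16% in these data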;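 further: 0% = DMSO wells and 100% = 60 µM geldanamycin wells; inhibitors lower the luminescence because luciferase stays unfolded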
# SENP7 block – SENP7 protease inhibition. Q9BQF6. recombinant SENP7, Z-RLRGG-aminoluciferin luminescence, 40 min. inhibition, % at 5 µM. actives 1.5% (n = 330,000). AID 434973;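 active means inhibition above about 50% at the single test dose, limit read from the data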;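 further: plate controls were DMSO with enzyme for no effect and no enzyme buffer wells for full effect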
# SENP8 block-1 – inhibitors of human SENP8 protease; actives 1.2% (n = 330,000); purified SENP8, Z-RLRGG-aminoluciferin cleavage, luminescence; inhibition, % at 10 µM; Q96LD8; in the data active means inhibition above about 50%
# Target sequence (Q96LD8 whole entry, looked up): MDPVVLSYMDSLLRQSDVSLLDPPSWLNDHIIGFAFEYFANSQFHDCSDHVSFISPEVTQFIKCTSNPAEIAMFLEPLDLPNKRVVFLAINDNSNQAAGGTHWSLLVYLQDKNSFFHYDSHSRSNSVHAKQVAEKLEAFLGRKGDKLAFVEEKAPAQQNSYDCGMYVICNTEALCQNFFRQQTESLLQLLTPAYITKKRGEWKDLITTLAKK
# SENP8 block-2 – SENP8 (human) protease inhibition. Q96LD8. recombinant SENP8, Nedd8 substrate fluorescence. inhibition, % at 20 µM. actives 0.64% (n = 360,000); in the data active means inhibition mostly above about 40%, no sharp cut-off; inactive means mostly below about 27%
# SENP6 inh – blocks the human protease SENP6 | Recombinant SENP6 catalytic domain, aminoluciferin luminescence | actives 1.8% (n = 330,000) | inhibition, % at 10 µM;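 active means inhibition above about 50% at the single tested dose, limit read from the data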;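 further: plate controls were DMSO wells with enzyme for no effect and DMSO wells lacking enzyme for full effect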
# SENP1 FRET inh – blocks the human SENP1 SUMO protease catalytic domain; Q9P0U3; recombinant SENP1 catalytic domain, CyPet-SUMO1-YPet FRET cleavage; inhibition, % at 10 µM; actives 0.21% (n = 360,000); AID 624204;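 active means inhibition at least 30% at 10 µM, raw YFP signal under a set limit, fluorescence ratio 0.5 to 1.5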;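 further: 0% = enzyme with DMSO and 100% = no enzyme wells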
# Target sequence (Q9P0U3 419-644 limits assumed): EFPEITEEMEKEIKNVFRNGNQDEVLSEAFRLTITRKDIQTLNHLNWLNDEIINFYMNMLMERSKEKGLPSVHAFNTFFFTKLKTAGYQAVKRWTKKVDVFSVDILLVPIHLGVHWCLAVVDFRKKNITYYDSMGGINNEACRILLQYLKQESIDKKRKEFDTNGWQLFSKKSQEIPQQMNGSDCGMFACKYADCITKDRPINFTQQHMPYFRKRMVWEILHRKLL
#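 Test system: hSENP1 catalytic domain, recombinant; Amount: 20 pM final SENP1 enzyme; Medium: Tris pH 8 buffer plus EDTA, NaCl, BME, BSA, NP40, catalase; Schedule: 50 min enzyme reaction, room temperature, light-protected; Technique: FRET fluorescence in CFP and YFP emission channels; Controls: no-enzyme wells low, DMSO-plus-enzyme wells high control.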
# The depositor's hits bear a star; i = inactive; · = no result given.
SMILES,HSP90 refold inh,SENP7 block,SENP8 block-1,SENP8 block-2,SENP6 inh,SENP1 FRET inh
CSc1cccc(NC(=O)c2ccccn2)c1,-1,52*,41,·,55*,·
CCc1ccc(O)c(N=Cc2ccccc2O)c1,-1,-2,9,21,-2,15
CCOc1ccc(OCc2ccc(C(=O)N/N=C(\C)c3ccccn3)cc2)cc1,6,·,·,4,·,0
CCc1ccc(C(=O)COC(=O)c2ccccc2OC)cc1,4,91*,82*,6,89*,1
COc1ccccc1C(=O)NCC(=O)N1CCN(c2ncccn2)CC1,·,0,1,3,-8,1
Cc1ccc2[nH]c3c(c2c1)CN(C(C)C)CC3,16*,3,3,-13,-14,-5
Cc1cc(C)cc(N=c2c([N+](=O)[O-])nn(-c3ccc4c(c3)OCCO4)n2O)c1,4,5,3,21,12,2
COC(=O)c1ccc2nc(-c3cccc(Br)c3)c(Cc3ccsc3)n2c1,·,·,·,-107,·,-1
C[C@@H]1CN([C@H](C)CO)C(=O)CCCn2nncc2CO[C@H]1CN(C)Cc1ccc(Cl)c(Cl)c1,·,·,·,7,·,1
O=C1C=C(O)c2c(O)cc(O)c(O)c2C1=O,·,4,5,47*,4,-45
O=C(COc1ccc(Cl)cc1)Nc1ccc2c(c1)nc1n2CCOC1,-3,3,-2,-18,1,-8
CC(C)(C)C(=O)Nc1ccc2oc(-c3cc(F)c(F)cc3Cl)nc2c1,3,-12,-15,i,-17,1
O=[N+]([O-])c1ccccc1-c1ccc(C(=S)N2CCCCC2)o1,10,11,38,4,52*,-26
O=c1[nH]n(Cc2ccccc2)c2ccccc12,-1,4,-1,-312,-8,3
Clc1ccc(CON/C=N/c2ncnc3sccc23)cc1,17*,-2,6,18,6,2
CC(=O)Nc1ccc(S(=O)(=O)NCC(=O)Nc2ccc3c(c2)OCO3)cc1,·,0,1,8,4,-1
CCOc1cc(C(c2c(C)[nH][nH]c2=O)c2c(C)[nH][nH]c2=O)ccc1OCc1ccc([N+](=O)[O-])cc1,2,9,-1,37*,7,2
CC(=O)Nc1ccc2nc(C3CC3)n(Cc3ccc(Cl)cc3)c(=O)c2c1,1,13,17,-12,26,1
CCOc1ccccc1CNCCNC(=O)c1nonc1N,16*,-1,-1,11,-16,2
Cc1ccc(C(=O)NCc2ccccn2)cc1NC1=NC2CS(=O)(=O)CC2S1 (centres undefined),-6,-1,-4,11,-4,-2
NC(=S)N=Nc1c(O)cc(O)c2[nH]c(=O)ccc12,·,·,·,75*,·,-5
O=[N+]([O-])c1cnc2nc(-c3ccncc3)nn2c1O,1,96*,93*,10,99*,3
O=c1c(O)cccc2cc(O)c(O)c(O)c12,-1,-3,6,60*,-52,4
COc1cc(OC)c(-c2c3cc(O)c(=O)cc-3oc3cc(O)c(O)cc23)cc1OC,1,-6,-7,24,18,88*
COc1ccc(N=Nc2n(C)c3ccccc3[n+]2C)cc1,79*,·,·,·,·,·
SMILES,HSP90 refold inh,SENP7 block,SENP8 block-1,SENP8 block-2,SENP6 inh,SENP1 FRET inh
CCNC(=O)NC(=O)C(C)Sc1nc2ccccc2c(=O)n1-c1cccnc1 (centres undefined),-1,-2,4,5,-13,1
O=C(Nc1ccccc1F)Oc1cccc(OC(=O)Nc2ccccc2F)c1,-1,73*,64*,19,69*,0
CC1(C(=O)NS(=O)(=O)C2CC2)CCCN(C(=O)c2ccco2)C1 (centres undefined),·,·,·,19,·,4
COCc1cc(=O)[nH]c(Nc2nc3ccccc3o2)n1,3,6,-9,-151,-3,1
CCOC(=O)N1CCC(Nc2c(-c3ccc(C)c(C)c3)c(=O)c2=O)CC1,-2,4,1,47*,5,2
C[C@H](NC(=O)[C@@H]1Cc2ccccc2CN1)C(=O)NC1CCCC1,0,9,10,8,-1,-1
COc1ccccc1N1CCN(C2=Nc3cccc4cccc2c34)CC1,3,-2,-1,28,2,95*
Cc1cc(C(=O)N/N=C/c2cc(N=Nc3ccccc3)ccc2O)n[nH]1,1,·,·,41*,·,3
CCCc1cc(C(=O)Nc2cccc(-c3nn[nH]n3)c2)sc1C,·,·,·,-3,·,2
CSc1ccccc1C(=O)Nc1ccc2c(c1)OCCO2,-1,18,-20,22,12,-2
COc1ccc2ccccc2c1C1CC(=O)N2CN(Cc3ccco3)CSC2=C1C#N (centres undefined),3,16,12,45*,10,-4
CCOC(=O)c1ccc(NC(=O)NCCc2cnc[nH]2)cc1,1,9,-14,6,-10,1
O=C1c2ccccc2C(=O)c2c(NCCCN(CCO)CCO)cccc21,-3,-3,4,44*,9,5
Cc1csc(NC(=O)Nc2cccc(Cl)c2)n1,0,6,-13,17,8,-2
CN(C)CCCNc1nc2cc(-c3cnn(Cc4ccccc4)c3)sc2c(=O)n1C,·,·,·,-169,·,0
Cc1cccc(C(O)c2ncc(-c3cccc(C(F)(F)F)c3)[nH]2)c1C (centres undefined),·,·,·,21,·,1
COc1cccc(CNc2ncc(Br)cc2Br)c1O,-6,-8,-6,40*,-14,-3
Cc1ccnc(NC(=O)/C=C/c2ccccc2[N+](=O)[O-])c1,2,78*,69*,·,39,·
Cn1nnnc1Sc1ncnc2scc(-c3ccc([N+](=O)[O-])cc3)c12,·,2,9,1,6,1
Cc1ccnc(NC(=O)c2ccccc2[N+](=O)[O-])c1,2,-10,-1,29,19,2
O=C(NC(=S)NNC(=O)c1cc2ccccc2cc1O)c1ccco1,-2,45,61*,8,15,-1
CCN(CC)c1ccc(/C=C(\C#N)C(=O)c2ccc(Br)cc2)cc1,2,·,·,50*,·,-27
O=C1NN(c2cccc(Br)c2)C(=O)/C1=C/c1ccc(-c2cc([N+](=O)[O-])ccc2O)o1,-1,6,11,51*,16,4
CCO[C@@H]1OC(C(=O)N2CCN(Cc3ccc4c(c3)OCO4)CC2)=C[C@H](c2ccc(Br)cc2)[C@H]1CCCO,4,0,-1,15,-14,-1
